Tested on: MS2 coat protein
Assay: apparent Kd, MS2 coat protein; higher = weaker binding; RNA-MaP array
In short: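 Apparent Kd values come from the median of binding-curve fits to single clusters. To obtain them, designed RNAs transcribed on an Illumina sequencing chip from sequenced DNA templates were incubated at room temperature with fluorescently labeled MS2 coat protein at 1.5 nM to 3 μM, with or without input ligand, for 0.8–1.5 h at the lowest and 10–20 min at the highest concentrations. Designs measured on fewer than 10 clusters were excluded.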

[1] = designed as: ON switch for flavin mononucleotide, no ligand
[2] = ligand present: flavin mononucleotide, designed as: ON switch for flavin mononucleotide
[3] = designed as: OFF switch for flavin mononucleotide, no ligand
[4] = ligand present: flavin mononucleotide, designed as: OFF switch for flavin mononucleotide

Sequence	apparent Kd [3]	apparent Kd [4]	further results
CCUCGAACGGCAGGAUAUAUUGGUCAAAAUUCUAUAGAAGGGCCUCUCCCUGGAACAUGAGGAUCACCCAUGUGCGCACUUGUG			apparent Kd [1]: 57.4 nM; apparent Kd [2]: 61.9 nM
UACAUUCGUCAGGAUAUCCAUCAGCCAGGCCUCGGAGAAGGGACUACAUGAGGAUCACCCAUGUGUAACCUCGU	40.4 nM	88.8 nM	
ACAGGACUAGUAGGAUAUGCGCCGGUAGUACCCGCAGAAGGACUUUCACGGGUUAUUGUCACAUGAGGAUCACCCAUGUGAGGG	13.2 nM	13 nM	
UGAUGAUGACAGGAUAUUAGCGUAAUGAAACUUUAAGAAGGGUCGACAUGAGGAUCACCCAUGUAUGAUCUCGA	5.5 nM	5.38 nM	
CGUACAAUUAAGAAGGGACAUUGCUAUAGACUGUCAGGAUAUUAUGUACAUGAGGAUCACCCAUGUAGUAGUCAAGGGUCGGAA	16.7 nM	61.7 nM	
GCCCGGACACAAGGAUAUCAGACCAAUACAUGAGGAUCACCCAUGUCGGGCCUCUAAGUACGACCUGAGAAGGUGUCUCCCAGU	421 nM	345 nM	
GGUAUGUCAGGAUAUUAAUGGUCAGUAACGGAACAGAGGAGUAAGAAGGGACAUGAGGAUCACCCAUGUAUUCG	17.1 nM	16.4 nM	
AGUGCAAUAUAGAAGGCCCAAACAUGAGGAUCACCCAUGUAGGUGUCACUGGUAGUGAAGGCUCGGGAGGAUAUAUCAUCCACA			apparent Kd [1]: 32.9 nM; apparent Kd [2]: 30.7 nM
CUACGGACGGAAGGAUAUAUACGGGUGCCCAGUAUAGAAGGUCCAUACAUGAGGAUCACCCAUGUCAUUAAACCUACGGAGGAG			apparent Kd [1]: 145 nM; apparent Kd [2]: 80.6 nM
CUGACGUAGGAAGAUAUCUGGAACAAGGAUACCAGUAAACCAACAUACCCUUGGCAGCCUAAAACAUGAGGAUCACCCAUGUAAU			apparent Kd (designed as: OFF switch for theophylline, no ligand): 12.4 nM; apparent Kd (ligand present: theophylline, designed as: OFF switch for theophylline): 14.6 nM
CAAUAACAGAAAGGAUAUGGGCUCGAUACAUGAGGAUCACCCAUGUCUCCGUCAACGCUCAGUGCCCAGAAGGUUCCGCAGAAU			apparent Kd [1]: 34 nM; apparent Kd [2]: 20.2 nM
ACACAUAAUCUCGGACAUGAGGAUCACCCAUGUGUCACAAUCAGAAGGCACACUUGACAAGGGAGUGAGGAUAUGAAUACAUUA	124 nM	32.7 nM	
AAGGAAUAUGAGGAUAUUGAUGCGAAACCUACUCAAGAAGGCAUAACAUGAGGAUCACCCAUGUGACCCUUAUA	19.4 nM	34.4 nM	
AGUUACAAUGUCAGGAUAUUGCUCCCACGACGGAACAAGAAGGGACAUGAGGAUCACCCAUGUUAGUCUUCGUC	4.96 nM	5.98 nM	
UGUAACACAGGAUAUACAUAGGCCAGCCACUGACUCAGGUCACAUGAGGAUCACCCAUGUAGAAGGGUGCUGAA	116 nM	84.1 nM	
CACGCUCACCAGAAGGCAGAGCAUAAAUGACAUGAGGAUCACCCAUGUACGCAGGAGAUCGGGUCUGAGGAUAUGGCAAUAGGC			apparent Kd [1]: 21.4 nM; apparent Kd [2]: 20.5 nM
GUAUGCCACAGGGACAUGAGGAUCACCCAUGUAAAUACGGAUAGAAGGCGACGAGCGUAGCUCUUCGAGGAUAUAUGCUUUUUG	31.5 nM	34.2 nM	
GCUUUGCUGUGGUCCCUGAUACAUGAGGAUCACCCAUGUGAGAAGGAUAUUCAGAAUGGUCUCCCGAAGAAGGUCUGCACCUGG	15.4 nM	11.3 nM	
AACUCCACCGCAGGAUAUCCGGUCUCUCUGUAGACGACAUGAGGAUCACCCAUGUAUCCGGGAAUGGAGAAGGGCGGUGCUCCU	16.4 nM	13 nM	
CUUCAACAUGAGGAUCACCCAUGUAGUGAUACCAGUCACUCAUACGACCCUUGGCAGCACAUUUUCUGUCGGCAUGUAGACGAUC			apparent Kd (designed as: ON switch for theophylline, no ligand): 121 nM; apparent Kd (ligand present: theophylline, designed as: ON switch for theophylline): 59.9 nM
ACCUAAUAAGGAUAUACGAAAGAGCCACCUGUAAACAACCGACAUGAGGAUCACCCAUGUAGAAGGUAUUAGGU	4.32 nM	9.47 nM	
CCUGACAUGAGGAUCACCCAUGUGUGAGCACGAGGACCGGUACGGCCGCCACUCGCGUUGCCGGCCGGACUAUCUGGCGAAGUCA			apparent Kd (designed as: ON switch for tryptophan, no ligand): 32.9 nM; apparent Kd (ligand present: tryptophan, designed as: ON switch for tryptophan): 35.1 nM
GUGUCGCGUACAGGAUAUGCUUAGGCGCUGCCCUCACAUGAGGAUCACCCAUGUAGUUUCCGCAGGCAGAAGGGUACUGACGUC	9.67 nM	16.2 nM	
AUACAGCUAGGAUAUCCGAUAGUAUACAUGAGGAUCACCCAUGUCCUGACGGCCGACCAUGGAGAAGGAGCAGAUA	42.2 nM	31.9 nM	
GCGAACGGACCGUUGCCUUCCUGUGUGCGGCGAGGACCGGUACGGCCGCCACUCGACUGCGUACAUGAGGAUCACCCAUGUUAGA			apparent Kd (designed as: OFF switch for tryptophan, no ligand): 26.5 nM; apparent Kd (ligand present: tryptophan, designed as: OFF switch for tryptophan): 66.3 nM
CUGUUAAGUAAAGGAUAUCCUCCAACAGCUAGAGGAGAAGGUUACUCCUUAAUCCACAUGAGGAUCACCCAUGUUAGUGUAAGU			apparent Kd [1]: 11.5 nM; apparent Kd [2]: 10.1 nM
GAAAAGGACAAAGGAUAUGGGUAGGCAAUCAAUCCAGAAGGUAGACCAGGCAACCUAAACAAACAUGAGGAUCACCCAUGUUAG			apparent Kd [1]: 16.6 nM; apparent Kd [2]: 14.3 nM
